Usually inhibition in vivo stands for how much of the control response was suppressed.

Activity calls are given as the source filed them. No cut-off for these calls is given here.

One assay has as its system Mus musculus. Description: Antinociceptive activity in Kunming mouse model of acetic-acid-induced writhing assessed as inhibition of writhing numbers at 5 mg/kg measured for 30 mins relative to control. Format: functional. The method in brief:
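Acetic-acid-induced writhing model in Kunming mice (10 per group); doses 0.2, 1.0 and 5.0 mg/kg; vehicle-treated and morphine positive-control groups; inhibition of writhing relative to vehicle; mean ± SEM; one-way ANOVA with Bonferroni test. Animal work approved by institutional ethics committee.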

The next assay has as its system A549. Description: Cytotoxicity against human A549 cells at 40 uM after 48 hrs by MTT assay. Format: functional, cell-based.
Assay [1] has as its target T1, Tyrosine-protein phosphatase non-receptor type 1 (Homo sapiens) (UniProt P18031).
T1 sequence (whole entry): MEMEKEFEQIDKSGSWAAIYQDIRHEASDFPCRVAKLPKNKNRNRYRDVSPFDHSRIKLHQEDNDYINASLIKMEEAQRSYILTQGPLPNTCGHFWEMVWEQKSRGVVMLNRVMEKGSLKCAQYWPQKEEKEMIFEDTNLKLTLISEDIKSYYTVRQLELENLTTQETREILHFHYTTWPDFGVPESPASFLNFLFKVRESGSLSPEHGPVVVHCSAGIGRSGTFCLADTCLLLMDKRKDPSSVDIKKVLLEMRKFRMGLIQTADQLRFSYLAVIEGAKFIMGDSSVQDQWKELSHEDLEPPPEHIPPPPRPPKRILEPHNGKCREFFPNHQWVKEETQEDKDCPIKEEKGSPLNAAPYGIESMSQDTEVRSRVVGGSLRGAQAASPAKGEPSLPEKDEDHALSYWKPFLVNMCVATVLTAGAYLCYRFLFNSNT
Description: Inhibition of recombinant human PTP1B at 40 uM using pNPP as substrate preincubated for 10 mins followed by substrate addition and measured after 30 mins at 5 mins time interval for 30 mins.

For another assay, the system named is HL-60. Description: Cytotoxicity against human HL60 cells at 40 uM after 48 hrs by MTT assay. It is filed as functional, cell-based. A general note: Formazan colour is commonly taken as a measure of viable cells.
A further assay has as its system MCF7. Description: Cytotoxicity against human MCF7 cells at 40 uM after 48 hrs by MTT assay. Format: functional, cell-based.
A further assay relates to SMMC-7721. Description: Cytotoxicity against human SMMC7721 cells at 40 uM after 48 hrs by MTT assay. Format: functional, cell-based.
Another assay relates to RAW264.7. Description: Anti-inflammatory activity in mouse RAW264.7 cells assessed as inhibition of LPS-induced NO production at 40 uM. Format: functional, cell-based.
For the next assay, the system named is SW480. Description: Cytotoxicity against human SW480 cells at 40 uM after 48 hrs by MTT assay. Format: functional, cell-based.

In the case of `C=C1[C@@H]2CC[C@@H]3C[C@@]2(C[C@@H](O)[C@@]2(O)[C@H]1C[C@H](O[C@@H]1O[C@H](CO)[C@@H](O)[C@H](O)[C@H]1O)C2(C)C)C[C@@]3(C)O`, the inhibition entry with Mus musculus was “Active”. The outcome in the assay on A549, with HL-60, in the assay with MCF7, with SMMC-7721 and with SW480 was inactive. In addition, the inhibition entry (in assay [1]; with RAW264.7) was “inactive” each time.
`C=C1[C@H]2C[C@H](O)C(C)(C)[C@]2(O)CC[C@@]23C[C@@H](CC[C@@H]12)[C@](C)(O[C@@H]1O[C@H](CO)[C@@H](O)[C@H](O)[C@H]1O)C3`: the inhibition entry (in the assay with Mus musculus; in assay [1]; in the assay with RAW264.7) was “inactive” in each case. The result with A549, with HL-60, in the assay on MCF7, with SMMC-7721 and with SW480 was inactive.
As for `C=C1[C@@H]2CC[C@@H]3C[C@@]2(C[C@@H](O)[C@@]2(O)[C@H]1C[C@@H](O[C@@H]1O[C@H](CO)[C@@H](O)[C@H](O)[C@H]1O)C2(C)C)C[C@@]3(C)O`, the inhibition result in the assay with Mus musculus is “Active”. Further, the outcome in the assay with A549, in the assay on HL-60, with MCF7, with SMMC-7721 and in the assay on SW480 was inactive. For the same molecule, the inhibition entry (in assay [1]; in the assay on RAW264.7) was “inactive” each time.
Turning to `C=C1[C@@H]2CC[C@@H]3[C@@H](O)[C@@]2(C[C@@H](O)[C@@]2(O)[C@H]1C[C@H](O[C@@H]1O[C@H](CO)[C@@H](O)[C@H](O)[C@H]1O)C2(C)C)C[C@@]3(C)O`, the inhibition in vivo at 5 mg/kg with Mus musculus (0.5 h) is greater than 50%. Moreover, the result with A549, with HL-60, with MCF7, in the assay with SMMC-7721 and in the assay on SW480 was inactive. The inhibition entry (in assay [1]; in the assay on RAW264.7) was “inactive” throughout.
For `C=C1[C@@H]2CC[C@@H]3C[C@]2(C=C3C)C[C@@H](O)[C@@]2(O)[C@H]1C[C@H](O[C@@H]1O[C@H](CO)[C@@H](O)[C@H](O)[C@H]1O)C2(C)C`, the result in the assay on A549, with HL-60, in the assay with MCF7, in the assay with SMMC-7721 and in the assay on SW480 was inactive. In addition, the inhibition entry (in assay [1]; with RAW264.7) was “inactive” throughout.
Take `C=C1[C@@H]2CC[C@@H]3C[C@]2(C[C@@]3(C)O)[C@H](O)[C@@H](O)[C@@]2(O)[C@H]1C[C@H](O[C@@H]1O[C@H](CO)[C@@H](O)[C@H](O)[C@H]1O)C2(C)C`: the result in the assay with A549, with HL-60, with MCF7, with SMMC-7721 and with SW480 was inactive. The inhibition entry (in assay [1]; with RAW264.7) was “inactive” throughout.
As for `C=C1[C@H]2C[C@H](O[C@@H]3O[C@H](CO)[C@@H](O)[C@H](O)[C@H]3O)C(C)(C)[C@]2(O)CC[C@@]23C[C@@](O)(CC[C@@H]12)[C@](C)(O)C3`, the result with A549, in the assay on HL-60, with MCF7, in the assay on SMMC-7721 and with SW480 was inactive. Further, the inhibition result (in assay [1]; with RAW264.7) was “inactive” in each case.

For the origin of these results see ChEMBL document CHEMBL4382232, “Grayanane Diterpenoid Glucosides from the Leaves of Rhododendron micranthum and Their Bioactivities Evaluation” (2018).
